# Data taken from ChEMBL document CHEMBL1148118, “Immunomodulatory proanthocyanidins from Ecdysanthera utilis” (J Nat Prod, 2002).
# Active and inactive are the calls of the source. The rule behind the calls is not given here.
# Legend:
# Format in all cases: functional, cell-based
# [1] = tested on: PBMC; assay: Inhibition of PHA-stimulated human PBMC proliferation assessed as [3H]thymidine uptake after 3 days by scintillation counting
# In short: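 Ficoll-Hypaque-isolated human PBMC at 2 × 10^6 cells/mL in RPMI-1640 with 2% FCS, 100 µL/well, with or without 5 µg/mL PHA plus test compound. Incubated 3 days at 37 °C in 5% CO2. 3H-thymidine (1 µCi/well) was then added for 16 h, and cells were harvested onto glass-fiber filters for scintillation counting. % inhibition = (control CPM − treated CPM)/control CPM × 100. DMSO 0.1% vehicle.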
# [2] = tested on: PBMC; assay: Immunomodulatory activity in PHA-stimulated human PBMC assessed as inhibition of IL2 production after 3 days by enzyme immuno assay
# In short: (§1)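 Human PBMC isolated by Ficoll-Hypaque density gradient, resuspended in RPMI-1640 with 2% FCS and penicillin/streptomycin. 2 × 10^5 cells/well cultured with PHA (5 µg/mL) plus 0, 6, 12.5, 25, 50 or 100 µM compound for 3 days. IL-2 and IFN-γ measured in the supernatants by EIA. Each point is the mean of three independent experiments.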
# [3] = tested on: PBMC; assay: Immunomodulatory activity in PHA-stimulated human PBMC assessed as inhibition of IFN-gamma production after 3 days by enzyme immuno assay; in short: as §1
SMILES,Activity [1],also measured
Oc1cc(O)c2c(c1)O[C@@]1(c3ccc(O)c(O)c3)Oc3cc(O)c4c(c3[C@@H]2[C@H]1O)O[C@H](c1ccc(O)c(O)c1)[C@H](O)C4,inactive,
Oc1cc(O)c2c(c1)O[C@@]1(c3ccc(O)c(O)c3)Oc3cc(O)c4c(c3[C@@H]2[C@H]1O)O[C@H](c1ccc(O)c(O)c1)[C@@H](O)C4 [PROANTHOCYANIDIN A1],,IC50 [1]: 30.6 µM; Activity [2]: Dose-dependent effect; IC50 ([2]; 72 h): 25 µM; Activity [3]: Dose-dependent effect; IC50 ([3]; 72 h): 5.1 µM
Oc1cc(O)c2c(c1)O[C@@]1(c3ccc(O)c(O)c3)Oc3cc(O)c4c(c3[C@@H]2[C@H]1O)O[C@H](c1ccc(O)c(O)c1)[C@H](O)[C@@H]4c1c(O)cc(O)c2c1O[C@H](c1ccc(O)c(O)c1)[C@H](O)C2,inactive,
Oc1cc(O)c2c(c1)O[C@H](c1ccc(O)c(O)c1)[C@H](O)C2,inactive,
Oc1cc(O)c2c(c1)O[C@H](c1ccc(O)c(O)c1)[C@H](O)[C@H]2c1c(O)cc(O)c2c1O[C@H](c1ccc(O)c(O)c1)[C@H](O)C2,inactive,
Oc1cc(O)c2c(c1)O[C@@]1(c3ccc(O)c(O)c3)Oc3cc(O)c4c(c3[C@@H]2[C@H]1O)O[C@@]1(c2ccc(O)c(O)c2)Oc2cc(O)c3c(c2[C@@H]4[C@@H]1O)O[C@H](c1ccc(O)c(O)c1)[C@H](O)C3,inactive,
Oc1cc(O)c2c(c1)O[C@H](c1ccc(O)c(O)c1)[C@H](O)[C@H]2c1c(O)cc(O)c2c1O[C@@]1(c3ccc(O)c(O)c3)Oc3cc(O)c4c(c3[C@@H]2[C@H]1O)O[C@H](c1ccc(O)c(O)c1)[C@H](O)[C@@H]4c1c(O)cc(O)c2c1O[C@H](c1ccc(O)c(O)c1)[C@H](O)C2,inactive,
